“And” between values parts separate entries of the source, which are not always exact repeats. Equal values may be shown once. “Also recorded” adds a separate entry of the source. Where a name gives a salt, the structure may show the parent alone. Marks after values point to notes of the source that are not given here.
Experiments:
[1] = format: in vivo, BALB/c mice; details: range over organs after topical NE treatment; listed as PM
In short: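 Healthy female BALB/c mice, 7–9 weeks (N = 3/group), received 50 μL NE topically at the tail base every three days for 15 days. ClAlPc groups were irradiated (672 ± 40 nm, 7 min, 20 J/cm2) 30 min post-application. Six days after treatment, liver, spleen, kidney and treated skin (20–25 mg) were macerated, sonicated and centrifuged 10 min at 10,000 rpm. Supernatants were taken up in Trizma buffer pH 7.8, and PM was measured by C18 HPLC after 1-fluoro-2,4-dinitrobenzene derivatization.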

cutaneous leishmaniasis = details: different CL topical formulations alone or combined; cited from earlier work
[2] = tested on: Intracellular amastigotes of L. (V.) braziliensis; test: Intracellular amastigote inhibition in transformed THP-1 cells; format: cell-based, Leishmania (Viannia) braziliensis
In short: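 PMA-differentiated (72 h) THP-1 cells infected with latent-phase L. (V.) braziliensis MHOM/BR/75/M2903 promastigotes, 8 × 10^5 cells/mL. Exposed 24 h to NE serial dilutions (1:2–1:1,000), vehicle, ClAlPc (0.04–20 µM) or PM (244.0–121,827.0 µM) solutions. Then 400–700 nm light, 32°C, 32 min, 5 J/cm2, or kept non-irradiated, followed by 24 h dark. Giemsa counts of infected/uninfected cells give % inhibition versus untreated controls. PI = % inhibition at 0 J/cm2 / % at 5 J/cm2.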

THP-1 cell = THP-1 cell toxicity; format: cell-based, Human
In short: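 Non-infected THP-1 cells were PMA-transformed (72 h) and seeded at 8 × 10^5 cells/mL. Treated 24 h with NE serial dilutions (1:2–1:1,000), vehicle, or ClAlPc/PM solutions. Irradiated at 37°C with 400–700 nm light, 32 min, 5 J/cm2, or left non-irradiated, then incubated 24 h in the dark. Viability read by MTT; % toxicity calculated relative to untreated controls.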

[3] = tested on: Promastigotes of L. (V.) braziliensis (MHOM/BR/75/M2903); test: Promastigote inhibition; format: cell-based, Leishmania (Viannia) braziliensis
[4] = Ex vivo skin permeation and retention test; format: in vitro ADME, mice
[5] = dilution 100 (0.4 µM ClAlPc), PDT + (5 J/cm^2)
[6] = dilution 1,000, PDT + (5 J/cm^2)

| Compound | % of inhibition (mean ± SD), Intracellular amastigotes ([2]; dilution 50, PDT + (5 J/cm^2)) | % of inhibition (mean ± SD), Intracellular amastigotes ([2]; dilution 50, PDT −) | % of inhibition (mean ± SD), Intracellular amastigotes [2, 5] | % of inhibition (mean ± SD), Intracellular amastigotes ([2]; dilution 100, PDT −) | % of inhibition (mean ± SD), Intracellular amastigotes ([2]; dilution 300, PDT + (5 J/cm^2)) | % of inhibition (mean ± SD), Intracellular amastigotes ([2]; dilution 300, PDT −) | % of inhibition (mean ± SD), Intracellular amastigotes ([2]; dilution 500, PDT + (5 J/cm^2)) | % of inhibition (mean ± SD), Intracellular amastigotes ([2]; dilution 500, PDT −) | % of inhibition (mean ± SD), THP-1 cell (THP-1 cell; dilution 2, PDT + (5 J/cm^2)) | % of inhibition (mean ± SD), THP-1 cell (THP-1 cell; dilution 2, PDT −) | % of inhibition (mean ± SD), THP-1 cell (THP-1 cell; dilution 10, PDT + (5 J/cm^2)) | % of inhibition (mean ± SD), THP-1 cell (THP-1 cell; dilution 10, PDT −) | % of inhibition (mean ± SD), THP-1 cell (THP-1 cell; dilution 100, PDT + (5 J/cm^2)) | % of inhibition (mean ± SD), THP-1 cell (THP-1 cell; dilution 100, PDT −) | % of inhibition (mean ± SD), THP-1 cell (THP-1 cell; [6]) | % of inhibition (mean ± SD), THP-1 cell (THP-1 cell; dilution 1,000, PDT −) | % of inhibition (mean ± SD), Promastigotes ([3]; dilution 2, PDT + (5 J/cm^2)) | % of inhibition (mean ± SD), Promastigotes ([3]; dilution 2, PDT −) | % of inhibition (mean ± SD), Promastigotes ([3]; dilution 10, PDT + (5 J/cm^2)) | % of inhibition (mean ± SD), Promastigotes ([3]; dilution 10, PDT −) | other results |
| --- | --- | --- | --- | --- | --- | --- | --- | --- | --- | --- | --- | --- | --- | --- | --- | --- | --- | --- | --- | --- | --- |
| NC[C@@H]1O[C@H](O[C@H]2[C@@H](O)[C@H](O[C@@H]3[C@@H](O)[C@H](N)C[C@H](N)[C@H]3O[C@H]3O[C@H](CO)[C@@H](O)[C@H](O)[C@H]3N)O[C@@H]2CO)[C@H](N)[C@@H](O)[C@@H]1O [PM (s), paromomycin sulfate] | 54.1 ± 2.6% | 60.6 ± 2.4% | 46.6 ± 2.8% | 48.5 ± 5.8% | 30.3 ± 2.8% | 27.3 ± 8.1% | 0% | 2.3 ± 1.1% | 78.7 ± 5.3% | 79.2 ± 3.0% | 34.3 ± 5.2% | 33.1 ± 3.5% | 18.6 ± 5.1% | 17.9 ± 8.0^a % | 0.7 ± 1.0% | 0.3 ± 0.6% | 78.7 ± 5.9% | 78.5 ± 3.3% | 98.5 ± 1.4% | 98.4 ± 1.6% | Concentrations of PM detected in organs [1]: 27.3 - 292.5 μM/25 mg and 27.26 - 292.49 μM/25 mg; Healing rates (clinical efficacy) (cutaneous leishmaniasis): 53.3 to 90.0%; % of inhibition (mean ± SD), Promastigotes [3, 5]: 99.9 ± 0.0%; % of inhibition (mean ± SD), Promastigotes ([3]; dilution 100, PDT −): 99.9 ± 0.0%; % of inhibition (mean ± SD), Promastigotes [3, 6]: 100%; % of inhibition (mean ± SD), Promastigotes ([3]; dilution 1,000, PDT −): 100% |
| chloroaluminium phthalocyanine [ClAlPc (s)] | 93.4 ± 2.8% | 2.8 ± 0.3% | 65.8 ± 4.7% | 0.5 ± 0.8% | 21.8 ± 7.0^a % | 0.4 ± 0.0% | 6.9 ± 2.1^a % | 0% | 97.8 ± 0.6% | 4.5 ± 1.7% | 97.6 ± 0.5% | 0% | 49.1 ± 4.8% | 0% | 13.8 ± 4.1% | 0% | 100% | 0.3 ± 0.7% | 100% | 1.0 ± 1.0% | ClAlPc retained in the epidermis/dermis ([4]; after 24 h): 26.27 μM/cm^2; ClAlPc retained by the stratum corneum ([4]; after 24 h, tape stripping): 143.97 μM/cm^2; ClAlPc skin permeation (receptor compartment) ([4]; any time point up to 24 h): No skin ClAlPc permeation was observed; also recorded: did not permeate through the skin; % of inhibition (mean ± SD), Promastigotes ([3]; dilution 100, PDT −): 0%; % of inhibition (mean ± SD), Promastigotes [3, 6]: 0%; % of inhibition (mean ± SD), Promastigotes ([3]; dilution 1,000, PDT −): 0% |
